# PGC1a Ac signal = raises PGC1a acetylation signal in U2OS cells; 350,000 tested, 0.21% active; U2OS PGC1a acetylation AlphaScreen, overnight; activation, % at 15.6 µM;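 active = every replicate reaching activation of at least 50%, whatever the mean replicate activation; inconclusive = replicates that disagree or another doubt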;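 note: hits raise the AlphaScreen acetylation signal above neutral controls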
#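 System – flag-PGC1a/GCN5 U2OS cells · Quantity – 7000 U2OS cells per well · Signal – AlphaScreen proximity luminescence, anti-acetyl-lysine antibody · Schedule – overnight compound treatment, 37 °C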
# G6PC hep suppr = PGC-1a acetylation activators affecting G6PC expression in hepatocytes; G6PC suppression (normalized activity, % of positive control; higher = more suppression), % at 26 µM; 240 tested, under 10 active; shares compounds with PGC1a Ac signal; primary mouse hepatocytes, G6PC mRNA qPCR, forskolin;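 active = dose curves showing G6PC suppression whose half-maximal dose is at most twice the top valid dose; inconclusive = flat curves with moderate negative activity, or unreliable fits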;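 note: G6PC expression relative to GAPDH housekeeping gene as delta delta Ct; 0% = median of neutral control wells and 100% = median of positive control wells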
# Hep PCK1 suppr = PGC-1a acetylation activators affecting PCK1 expression in hepatocytes; 230 tested, under 10 active; shares compounds with PGC1a Ac signal; AID 743465; PCK1 expression decrease, unspecified at 26 µM; primary mouse hepatocytes, PCK1 mRNA qPCR, forskolin-stimulated;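 active = compounds lowering PCK1 expression whose fitted half-maximal concentration is at most twice the top tested dose; inconclusive = flat fit with moderate opposite-direction effect, or poor fit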;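 note: values are delta delta Ct of PCK1 relative to GAPDH; higher delta delta Ct means lower PCK1 expression so positive values indicate hits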
# Hep PGC-1a down = hepatocyte PGC-1a expression change via PGC-1a acetylation activation | primary mouse hepatocytes, PGC-1a mRNA qPCR, forskolin; top dose 26 µM | AID 743467 | shares compounds with PGC1a Ac signal | max activity (PGC-1a expression decrease), % | 240 tested, under 10 active;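 active = compound lowering PGC-1a expression with fitted half-maximal concentration at most twice its top tested dose; inconclusive = flat curve with moderate opposite-direction effect, or poor fit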;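 note: 0% = neutral control wells median and 100% = positive control wells median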
# * marks the source's active call; other numbers are inactive results; i = inactive; ? = inconclusive; . = not tested or not shown; [ ] = dose if it differs, or a comment. Only a sample is shown.
SMILES,PGC1a Ac signal,G6PC hep suppr,Hep PCK1 suppr,Hep PGC-1a down
COc1ccc(CN(C)C[C@@H]2Oc3ccc(NS(=O)(=O)c4c(C)noc4C)cc3C(=O)N([C@H](C)CO)C[C@H]2C)cc1,-51,.,.,.
COc1ccc2nc3cc(Cl)ccc3c(Nc3cc(CN4CCCC4)c(O)c(CN4CCCC4)c3)c2n1,-72,.,.,.
O=C(NCc1cccs1)C1Cc2c(-c3ccc(Cl)cc3)ccnc2O1 (stereo not given),101*,13,6.5,48
CCCOc1ccccc1-n1sc2c(c1=S)-c1cc(OC)cc3c1N(C(=O)C3=O)C2(C)C,-49,.,.,.
Nc1ncc([N+](=O)[O-])c(N2CCCCCC2)n1,-53,.,.,.
O=C(Cc1ccccc1)Nc1ccc(NC(=O)c2cccs2)cc1,312*,43,3.3,42
O=c1c2cn(Cc3ccc(F)cc3)c3ccc(F)cc3c-2nn1Cc1ccc(F)cc1,-45,.,.,.
O=C(OCc1nnc(-c2ccccc2)o1)C1=COCCO1,-61,.,.,.
Cc1c(C(=O)OCC(=O)c2c(N)n(CC(C)C)c(=O)n(C)c2=O)oc2ccccc12,64*,66,81,9
CCOC(=O)c1sc2nc(C)nc(NCc3ccccc3OC)c2c1C,-63,101,149,129
O=C1C=C(c2c(O)ccc3ccccc23)c2ccccc2C1=O,-54,.,.,.
Cc1ccc(C(=O)c2c[nH]c(C(=O)NCc3cccnc3)c2)cc1,75*,18,156,37
CCOc1ccc(N2C(=O)Cc3ccccc3C2=O)cc1,-43,.,.,.
Cc1nn2c(NCCCN3CCOCC3)c3c(nc2c1-c1ccccc1)CCC3,67*,i,426,53
COc1ccc(C2CC(=O)N(C)c3ccccc3S2)cc1 (stereo not given),-41,39,45,57
C[C@H]1CN([C@@H](C)CO)S(=O)(=O)c2ccc(-c3ccccc3)cc2O[C@@H]1CN(C)Cc1cccc(F)c1,-48,.,.,.
COc1ccc(-n2c(SCC#N)nnc2-c2cccnc2)cc1,-43,.,.,.
C=CC(=O)N1C/C(=C/c2ccccc2)C(=O)/C(=C\c2ccccc2)C1,-73,.,.,.
Cc1cccc(C(=O)Nc2ccc(C(=O)/C=C/c3cccnc3)cc2)c1,-54,.,.,.
C=C[C@H]1CN2CCC1C[C@H]2[C@H](O)c1ccnc2ccc(OC)cc12 (stereo not given in full),-48,.,.,.
CCOc1ccc(S(=O)(=O)N(C)c2ccc(OCC(=O)N3c4ccc(C)cc4C4CN(C)CCC43)cc2)cc1 (stereo not given),-75,.,.,.
CC(C)C(c1nnnn1Cc1ccccc1)N(Cc1ccco1)Cc1cccs1 (stereo not given),91*,316,67,95
NC(=O)Cn1cc(C(=O)c2cccs2)c2ccccc21,?,.,-14,26
CN1Cc2c(N3CCOCC3)nc3sc(C(=O)c4ccc(Br)cc4)c(N)c3c2CC1(C)C,83*,235,208,48
COc1cccc(N(CC(=O)N2CCN(Cc3ccccc3)CC2)S(C)(=O)=O)c1,-46,.,.,.
SMILES,PGC1a Ac signal,G6PC hep suppr,Hep PCK1 suppr,Hep PGC-1a down
COc1ccc(N(CC(=O)Nc2ccccc2Cl)S(=O)(=O)c2ccc(C)cc2)cc1OC,-45,.,.,.
COc1ccc2c([N+](=O)[O-])c(N3CCCC3)[nH]c2c1,-48,.,.,.
Cc1sc(NC(=O)c2cccs2)nc1-c1ccccc1,80*,.,3.4,22
C[C@@H]1CN([C@H](C)CO)C(=O)c2cc(/C=C/c3ccccc3)cnc2O[C@@H]1CN(C)Cc1cccnc1,-65,.,.,.
Cc1cc2c(cc1S(=O)(=O)N1CCc3ccccc31)NC(=O)CO2,?,.,19,15
Cc1ccc2c(CN(Cc3ccccc3)Cc3ccccc3)cc(=O)oc2c1,?,.,62,75
O=C(CN1CCC(n2nnc3cc(C(F)(F)F)ccc32)CC1)NCc1cccs1,.,14,22,52
CCCc1cc2c(cc1N(C)S(=O)(=O)c1ccccc1)OCO2,?,18,152,117
COc1ccc(CN(CCC(C)C)S(=O)(=O)c2ccccc2Br)cc1,74*,.,51,99
O=C(NCc1cccnc1)c1ccc(NC(=O)c2ccc(Br)cc2)cc1,84*,368,254,117
O=C(CN1CCC(n2c(=O)[nH]c3ccccc32)CC1)NCc1ccc(Cl)s1,.,-14,-6.3,15
CC(=O)Nc1ccc(Oc2sc(C(=O)c3ccccc3)c(N)c2C#N)cc1,-22,.,.,.
C[C@H]1CN([C@@H](C)CO)C(=O)c2cccc(NC(=O)c3cnccn3)c2O[C@H]1CN(C)Cc1ccc(C(=O)Nc2ccccc2N)cc1,203*,-39,-7.5,93
CCCCCCC1CC(=O)NC(=S)N1 (stereo not given),-63,.,.,.
c1ccc(Sc2ccccn2)cc1,-76,.,.,.
CC(C)C#Cc1cnc2c(c1)C(=O)N([C@H](C)CO)C[C@H](C)[C@H](CN(C)C(=O)CN1CCOCC1)O2,-58,.,.,.
Fc1cccc(CN2C[C@@H]3N[C@H](C2)[C@@H]3c2ccc(-c3cccc(F)c3)cc2)c1,-99,.,.,.
COc1ccc(CN(C)C[C@@H]2Oc3ccc(NS(=O)(=O)c4c(C)noc4C)cc3C(=O)N([C@@H](C)CO)C[C@@H]2C)cc1,-56,.,.,.
CC1(C)CCCN(C(=O)N2c3ccccc3Sc3ccccc32)C1,?,-23,14,82
Cc1oc2c(c1C(=O)c1ccccc1)C(=O)C(=O)c1ccccc1-2,-66,.,.,.
CN1CCN(C(=O)C[C@@H]2CC[C@@H]3[C@H](COC[C@H](O)CN3CC3CCCCC3)O2)CC1,-47,.,.,.
O=C(C[C@@H]1CC[C@@H](NS(=O)(=O)c2ccc(F)cc2)[C@H](CO)O1)N1CCN(c2ccccc2)CC1,-49,.,.,.
Fc1ccc(CNC(=S)NCc2ccc(F)cc2)cc1,-87,.,.,.
C[C@H]1CN([C@@H](C)CO)C(=O)c2cccc(NC(=O)Nc3cccc4ccccc34)c2O[C@H]1CN(C)Cc1ccc(C(=O)Nc2ccccc2N)cc1,81*,-38,-11,-13
COC(=O)C[C@H]1c2cc(C(F)(F)F)ccc2S(=O)(=O)N1Cc1ccc(OC)cc1,106*,29,70,68
SMILES,PGC1a Ac signal,G6PC hep suppr,Hep PCK1 suppr,Hep PGC-1a down
Cc1ccc(S(=O)(=O)N[C@@H]2C=C[C@H](CC(=O)NCCN3CCCCC3)O[C@@H]2CO)cc1,-58,.,.,.
O=C(CN(Cc1ccc2c(c1)OCO2)C(=O)CNS(=O)(=O)c1ccccc1)NCc1ccco1,-46,.,.,.
O=[N+]([O-])c1nn(-c2ccc(Cl)cc2)n(O)c1=NCc1ccncc1,-46,.,.,.
N#Cc1cccc(-c2ccc(C3[C@@H]4CN(Cc5ccccc5F)C[C@H]3N4)cc2)c1 (stereo not given in full),-48,.,.,.
O=C(O)COc1ccc(/C=C2/SC(=S)N(Cc3ccccc3)C2=O)cc1,-72,.,.,.
C/C(=N\N1CCN(c2ccccc2)CC1)c1ccccc1O,-40,.,.,.
COc1cc(-c2cnc3c(NC=O)cc(-c4ccccc4Cl)cn23)cc(OC)c1OC,102*,.,.,.
COc1cc(CN2CCCC(CO)(Cc3cccc(Cl)c3)C2)cc2c1OCO2 (stereo not given),-44,-16[8 µM],165,86
C[C@@H]1CN([C@@H](C)CO)C(=O)Cc2cc(NC(=O)Cc3ccccc3)ccc2O[C@H]1CN(C)C(=O)Nc1ccccc1,-49,-3[23.5 µM],17[23.5 µM],32
Nc1nc(F)nc2c1ncn2[C@@H]1O[C@H](CO)[C@@H](O)[C@H]1O,-83,.,.,.
COc1ccc(NC(=O)[C@H](Cc2c[nH]c3ccccc23)NC(=O)[C@@H]2Cc3ccccc3CN2)cc1,-63,.,.,.
C[C@H](CO)N1C[C@H](C)[C@@H](CN(C)C(=O)c2ccccn2)Oc2ncc(-c3cccc(C#N)c3)cc2C1=O,-58,.,.,.

# Source: PubChem
